Reference: PMC11551477 (Pharmacology Research & Perspectives, 2024)
Where two headings read alike, the source gives them in different places.

Experiments:
[1] = tested on: plasma protein (mainly albumin); settings: binds mainly to albumin; cited from earlier work
[2] = cited from earlier work
[3] = cited from earlier work; remark: listed apart in the source
[4] = 20 mg repeated, fed, NCA, cited from earlier work
[5] = tested on: hyperuricemia including gout; settings: pediatric patients weighing <40 kg and ≥40 kg; cited from earlier work
[6] = Integrated PopPK analysis; assay type: in vivo, human (Japanese pediatric patients and adult population)
In short: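 Plasma concentrations (2611 samples, 142 Japanese subjects) were pooled from six oral-dosing studies: pediatric patients aged 6–18 y on once-daily doses for 52 weeks, healthy adult males, and fed adults with normal, mild or moderately impaired renal function. Assays were LC–MS/MS (LLOQ 0.5 ng/mL) or HPLC (LLOQ 4 ng/mL). Points with |CWRES| >6 were excluded. Model: linear two-compartment, first-order absorption with lag and first-order elimination. Covariate selection was forward (p<.05) then backward (p<.01), with condition number ≤1000. Evaluation used bootstrap and pc-VPC.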

[7] = standard NCA analysis; cited from earlier work
[8] = Post hoc estimates of steady-state PK parameters from the PopPK final model; assay type: in vivo, human (Japanese pediatric patients and adult population); settings: for CLss/F (apparent total body clearance at steady state) / Dose‐normalized AUCτ,ss / Dose‐normalized C max,ss: fed, mean ± SD
In short: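 Steady-state parameters were derived by post hoc estimation from the final PopPK model, assuming each study's dose given once daily to fed subjects. Pediatric estimates used the original maintenance doses: 20 mg for <40 kg and 40 mg for ≥40 kg. CL/F was also expressed per body weight. Outputs were CLss/F, Cmax,ss and AUCτ,ss, compared with the adult population.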

[9] = healthy Japanese adult males, NCA; cited from earlier work
[10] = mild dysfunction group (CLCr-based)
[11] = moderate renal dysfunction group (CLCr-based)
[12] = fed vs fasted, present PopPK analysis
[13] = final PopPK model, fixed effect
[14] = adult population (n = 113), 10–160 mg once daily
[15] = pediatric patients <40 kg (n = 10), 20 mg once daily
[16] = pediatric patients weighing <40 kg vs adult population
[17] = pediatric patients weighing ≥40 kg vs adult population
[18] = pediatric patients ≥40 kg (n = 19), 40 mg once daily

Cc1nc(-c2ccc(OCC(C)C)c(C#N)c2)sc1C(=O)O [febuxostat]
Plasma protein binding rate [1]: approximately 99% | Eliminated as unchanged drug through the urine [2]: < 5% | Solubility (in words) [3]: poorly soluble | Increase of AUCτ,ss vs normal renal function group [4, 10]: 52.5% | Steady‐state plasma C max,ss vs normal renal function group [4, 10]: did not differ noticeably | Increase of AUCτ,ss vs normal renal function group [4, 11]: 67.6% | Increase of C max,ss vs normal renal function group [4, 11]: 25.5% | Efficacy in pediatric patients compared with adults [5]: as effective | Tolerability in pediatric patients compared with adults [5]: well tolerated | Between-subject variability of CL/F, CV (%) ([6]; CV = SQRT(EXP(ω^2)–1) × 100): 26.2% | Between-subject variability of Ka, CV (%) ([6]; CV = SQRT(EXP(ω^2)–1) × 100): 306.3% | Between-subject variability of Q/F, CV (%) ([6]; CV = SQRT(EXP(ω^2)–1) × 100): 71.3% | Between-subject variability of V2/F, CV (%) ([6]; CV = SQRT(EXP(ω^2)–1) × 100): 25.7% | Between-subject variability of V3/F, CV (%) ([6]; CV = SQRT(EXP(ω^2)–1) × 100): 54.4% | Residual variability, CV (%) ([6]; CV = σ × 100): 36.9% | ALAG1, Bootstrap Median ([6]; bootstrap, 1000 simulations): 0.438 h | ALAG1, Bootstrap parameter estimate Mean ± SE ([6]; bootstrap, 1000 simulations): 0.441 ± 0.0210 h | CL/F, Bootstrap Median ([6]; bootstrap, 1000 simulations): 6.52 L/h | CL/F, Bootstrap parameter estimate Mean ± SE ([6]; bootstrap, 1000 simulations): 6.52 ± 0.197 L/h | CLEGFR, Bootstrap Median ([6]; bootstrap, 1000 simulations): 0.326 | CLEGFR, Bootstrap parameter estimate Mean ± SE ([6]; bootstrap, 1000 simulations): 0.326 ± 0.0586 | CLWGT, Bootstrap Median ([6]; bootstrap, 1000 simulations): 0.580 | CLWGT, Bootstrap parameter estimate Mean ± SE ([6]; bootstrap, 1000 simulations): 0.589 ± 0.130 | F1 (FED), Bootstrap Median ([6]; bootstrap, 1000 simulations): 0.839 | F1 (FED), Bootstrap parameter estimate Mean ± SE ([6]; bootstrap, 1000 simulations): 0.838 ± 0.0274 | Ka, Bootstrap Median ([6]; bootstrap, 1000 simulations): 3.51 h⁻¹ | Ka, Bootstrap parameter estimate Mean ± SE ([6]; bootstrap, 1000 simulations): 4.24 ± 2.78 h⁻¹ | Q/F, Bootstrap Median ([6]; bootstrap, 1000 simulations): 1.79 L/h | Q/F, Bootstrap parameter estimate Mean ± SE ([6]; bootstrap, 1000 simulations): 1.78 ± 0.127 L/h | V2/F, Bootstrap Median ([6]; bootstrap, 1000 simulations): 19.4 L | V2/F, Bootstrap parameter estimate Mean ± SE ([6]; bootstrap, 1000 simulations): 19.4 ± 0.792 L | V3/F, Bootstrap Median ([6]; bootstrap, 1000 simulations): 15.6 L | V3/F, Bootstrap parameter estimate Mean ± SE ([6]; bootstrap, 1000 simulations): 15.5 ± 0.822 L | σ ^2, Bootstrap Median ([6]; bootstrap, 1000 simulations): 0.135 | σ ^2, Bootstrap parameter estimate Mean ± SE ([6]; bootstrap, 1000 simulations): 0.135 ± 0.00823 | ω Ka ^2, Bootstrap Median ([6]; bootstrap, 1000 simulations): 2.37 | ω Ka ^2, Bootstrap parameter estimate Mean ± SE ([6]; bootstrap, 1000 simulations): 2.60 ± 0.908 | ω Q/F ^2, Bootstrap Median ([6]; bootstrap, 1000 simulations): 0.409 | ω Q/F ^2, Bootstrap parameter estimate Mean ± SE ([6]; bootstrap, 1000 simulations): 0.414 ± 0.0686 | ω Q/F‐V3/F ^2, Bootstrap Median ([6]; bootstrap, 1000 simulations): 0.302 | ω Q/F‐V3/F ^2, Bootstrap parameter estimate Mean ± SE ([6]; bootstrap, 1000 simulations): 0.304 ± 0.0507 | ω V2/F ^2, Bootstrap Median ([6]; bootstrap, 1000 simulations): 0.0633 | ω V2/F ^2, Bootstrap parameter estimate Mean ± SE ([6]; bootstrap, 1000 simulations): 0.0648 ± 0.0188 | ω V3/F ^2, Bootstrap Median ([6]; bootstrap, 1000 simulations): 0.251 | ω V3/F ^2, Bootstrap parameter estimate Mean ± SE ([6]; bootstrap, 1000 simulations): 0.254 ± 0.0511 | Reduction of AUCτ,ss in the fed group [6, 12]: 16.2% | Reduction of C max,ss in the fed group [6, 12]: 16.2% | Reduction of relative bioavailability in the fed group [6, 12]: 16.2% | σ ^2 (exponential error), residual variability, Estimate ([6]; final PopPK model): 0.136 | ω CL/F‐V2/F ^2 (covariance, correlation variability), Estimate ([6]; final PopPK model): 0.0483 | ω Ka ^2 (between-subject variability), Estimate ([6]; final PopPK model): 2.34 | ω Q/F ^2 (between-subject variability), Estimate ([6]; final PopPK model): 0.411 | ω Q/F‐V3/F ^2 (covariance, correlation variability), Estimate ([6]; final PopPK model): 0.307 | ω V2/F ^2 (between-subject variability), Estimate ([6]; final PopPK model): 0.0638 | ω V3/F ^2 (between-subject variability), Estimate ([6]; final PopPK model): 0.259 | ω CL/F ^2 (between-subject variability), Estimate ([6]; final PopPK model, exponential error model): 0.0662 | ALAG1 (absorption lag time), Estimate [6, 13]: 0.437 h | Ka (first-order absorption rate constant), Estimate [6, 13]: 3.43 h⁻¹ | CLWGT (covariate for effect of body weight on CL/F), Estimate ([6]; final PopPK model, power function exponent, centered at 60.6 kg): 0.584 | CLEGFR (covariate for effect of eGFR on CL/F), Estimate ([6]; final PopPK model, power function exponent, centered at 98.6 mL/min/1.73 m^2): 0.324 | Vd/F ([6]; human, plasma, oral): 19.4 L | Effect of sex on PK [7]: no notable effect | CLss/F (apparent total body clearance at steady state) [8, 14]: 8.27 ± 2.00 L/h | Dose‐normalized AUCτ,ss [8, 14]: 128 ± 32 ng·h/mL/mg | Dose‐normalized C max,ss [8, 14]: 30.2 ± 10.6 ng/mL/mg | CL/F adjusted by body weight (post hoc estimate), males vs females ([8]; children or adults, Figure S2): no clear difference | CLss/F (apparent total body clearance at steady state) [8, 15]: 4.28 ± 1.20 L/h | Dose‐normalized AUCτ,ss [8, 15]: 251 ± 72 ng·h/mL/mg | Dose‐normalized C max,ss [8, 15]: 42.7 ± 7.6 ng/mL/mg | CLss/F relative to the adult population [8, 16]: 0.52 fold | Dose‐normalized AUCτ,ss relative to the adult population [8, 16]: 1.96 fold | Dose‐normalized C max,ss relative to the adult population [8, 16]: 1.41 fold | CLss/F relative to the adult population [8, 17]: 0.80 fold | Dose‐normalized AUCτ,ss relative to the adult population [8, 17]: 1.38 fold | Dose‐normalized C max,ss relative to the adult population [8, 17]: 1.18 fold | CLss/F (apparent total body clearance at steady state) [8, 18]: 6.59 ± 2.45 L/h | Dose‐normalized AUCτ,ss [8, 18]: 176 ± 75 ng·h/mL/mg | Dose‐normalized C max,ss [8, 18]: 35.7 ± 10.4 ng/mL/mg | AUCinf lower in the fed group than in the fasted group [9]: 18% | C max lower in the fed group than in the fasted group [9]: 28%
